The record followed here is ChEMBL document CHEMBL1126600, “A trans-platinum complex showing higher antitumor activity than the cis congeners” (J Med Chem, 1993).

For orientation: T/C means the ratio of treated to control.

Assay type in all cases: functional, cell-based
Common to all, as to conditions: Mus musculus

Assay [1] relates to P388. In words: Effect was evaluated by implanting P388/DDP leukemia cells into B6D2F1 mice and treated for 1-7 days at 2 umol/ Kg dose. In a few lines:
(§1)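 P388 or P388/DDP leukemia cells (10^6/mouse) implanted ip into B6D2F1 mice on day 0; 6 animals/group, 8 untreated controls. Complexes dissolved in water just before use, given ip. Read-out %T/C = median survival time ×100 of treated vs untreated; >125% taken as significant. P388/DDP subline raised in vivo by serial passage with single ip cis-DDP (20 µmol/kg) 2 days after implantation.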

Assay [2] relates to P388. In words: Inhibitory effect was evaluated on the growth of P388 cells. The procedure, abridged: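 P388 cells (10^5 cells/mL, exponential growth) exposed to the platinum complexes at increasing concentrations for 1 h at 37 °C, drug removed, then grown 48 h more; cell number and viability counted by trypan blue exclusion. ID50 = 50% growth-inhibitory concentration; five experiments, each in triplicate, mean ± standard deviation.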

The subject of assay [3] is P388. In words: Effect was evaluated by implanting P388 cells into B6D2F1 mice and treated for 1-7 days at 2 umol/ Kg dose. The procedure, abridged: as §1
The test system of assay [4] is P388. In words: Effect was evaluated by implanting P388/DDP leukemia cells into B6D2F1 mice and treated for 1 day at 193 umol/ Kg dose. The procedure, abridged: as §1
In assay [5] the test system is P388. The assay can be described thus: Effect was evaluated by implanting P388 cells into B6D2F1 mice and treated for 1 day at 26 umol/ Kg dose. The procedure, abridged:
as §1

For assay [6], the system named is P388. In words: Effect was evaluated by implanting P388 cells into B6D2F1 mice and treated for 1 day at 193 umol/ Kg dose. In a few lines:
as §1

Take CISPLATIN: the T/C was 90% in the assay with P388 [1], 203% in the assay with P388 [3], 95% in the assay on P388 [4] and 202% in the assay with P388 [5]. For the same sequence, the ID50 with P388 [2] turned out to be 2.05 µM.

Take TRANSPLATIN: the T/C was 105% in the assay on P388 [6] and 107% with P388 [4]. In addition, in the assay with P388 [2], the ID50 came out at 85 µM.
